Rows were chosen to be rich in hits. Some 2% of all compounds tested hit in one or more screens of this group.
HIF act – HIF pathway transcriptional activation; U2OS HRE-luciferase reporter, luminescence; normalized: DMSO 0%, desferrioxamine 100%; activation, % at 7.5 µM (by protocol); 300,000 compounds, 0.32% hits; AID 1910;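 active = mean activation of at least 10% of the iron chelator positive control signal, with at least half of replicates also reaching 10%; inconclusive = mean and replicate majority disagree about reaching 10%; inactive = mean and most replicates under 10%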
T cruzi repl – T. cruzi replication inhibition; T. cruzi beta-gal in NIH3T3, luminescence, 90 h; inhibition, % (concentration not given with the values); 300,000 compounds, 1.4% hits;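 active = mean inhibition across valid replicates above about 55%, limit read from the data; inconclusive = mean below that limit but half or more replicates reach it; inactive = mean below it, under half of replicates reach it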;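 note: signal also drops with host cell toxicity which is not excluded here; 0% = plate median of DMSO wells and 100% = zero luminescence signal; higher percent means less beta-gal luminescence so fewer parasites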
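Read-out: Parasite load inhibition, % | Test system: Mouse NIH/3T3 fibroblasts infected with β-gal-expressing T. cruzi Tulahuen C4 | Amount: 5,000 cells/well | Medium: DMEM, 2% fetal bovine serum | Signal: GalScreen β-gal luminescence, detergent lysis, 60 min | Timing: 3 h attach, ≥90 h co-culture | Also added: Tulahuen C4 trypomastigotes, 5000/well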
AI-2 QS mod – modulates the Vibrio harveyi AI-2 quorum sensing system; AID 2094; activity change, % at 7.5 µM; Vibrio harveyi JMH597 AI-2 luminescence/OD600 ratio, 9 h; active compounds read low; strain lacks LuxN and CqsS sensors; 0 = neutral-control median; 300,000 compounds, 0.4% hits; in the data active = activity change below about -75%, passing the limit was not always enough; inconclusive = no clear call, values can overlap the other calls;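 note: luminescence divided by OD600 gain over 9 h not by final OD600 alone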
ARNT-TACC3 inh – disruptors of human ARNT/TACC3 interaction | inhibition, % at 9.99 µM | AlphaScreen His-ARNT PAS-B/GST-TACC3 binding, luminescence; TACC3 fragment carries E629A point mutation | 390,000 compounds, 0.66% hits | Q9Y6A5 | AID 623870;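 active = mean inhibition of replicates at least 50% and at least half of replicates each reaching 50%; inconclusive = half or more replicates reach 50% but mean below 50%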;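 note: 0% = complete ARNT plus TACC3 wells and 100% = ARNT alone without TACC3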
* = called active by the depositor; u = inconclusive; x = no result given.

SMILES | HIF act | T cruzi repl | AI-2 QS mod | ARNT-TACC3 inh
Cc1cc(N/N=C/c2ccc(O)cc2O)nc(-n2nc(C)cc2C)n1 | 4 | 60* | 43 | -10
CCCC(=O)N1CCN(c2ccc(NC(=O)c3ccc([N+](=O)[O-])o3)cc2Cl)CC1 | -5 | 57* | 37 | 3
COc1cccc(NC(=O)C[C@@H]2CC[C@H]3[C@H](COc4ccc(NC(=O)C5CCCCC5)cc4C(=O)N3C)O2)c1 | x | x | x | 17
Cc1cc(Cl)c(OCCCNCc2ccccc2)c(Br)c1 | 0 | 56* | 17 | 1
Cc1noc(C)c1NC(=O)Nc1cccc2c1O[C@@H](CN(C)S(=O)(=O)c1ccc(Cl)cc1)[C@@H](C)CN([C@@H](C)CO)C2=O | x | x | x | 0
CCOc1cc(CNCCc2ccc(S(N)(=O)=O)cc2)ccc1OCc1ccccc1 | 1 | 30 | 30 | 1
O=c1c2ccccc2nc(COc2ccccc2)n1/N=C/c1ccc(O)cc1O | 61* | 57* | 56 | 8
C[C@@H]1CCCCO[C@@H](CN(C)C(=O)Cc2ccccc2)[C@H](C)CN([C@H](C)CO)C(=O)c2cc(NC(=O)c3ccccc3)ccc2O1 | x | x | x | -5
CC(C)[C@H](NC(=O)c1ccccc1Cl)C(=O)Nc1nc(-c2ccccn2)cs1 | 20* | 66* | 46 | 58*
CCOC(=O)C(=Cc1ccc(OCc2ccc([N+](=O)[O-])cc2)c(OC)c1)C(=O)OCC | 11* | -23 | 25 | -2
CCCNC(=O)[C@H]1[C@H](CO)[C@H]2Cn3c(ccc(C4=CCCC4)c3=O)[C@@H]1N2Cc1ccncc1 | x | x | x | 13
Cc1ccc(C2=NN(C(=S)Nc3ccccc3)C(c3ccco3)C2)cc1 (centres undefined) | 3 | 46 | -1 | -1
Cc1ccc(S(=O)(=O)N[C@H]2C=C[C@@H](CC(=O)NCCN3CCCCC3)O[C@H]2CO)cc1 | x | x | x | 0
c1ccc2c(-c3nn[nH]n3)cccc2c1 | 0 | -2 | 18 | 1
OC(COc1ccc2cc(Br)ccc2c1)CN1CCCC1 (centres undefined) | 1 | 70* | 12 | 4
COc1ccc(-c2nc(CN3CCN(Cc4cccc(F)c4)CC3)c(C)o2)cc1 | 0 | 50 | 22 | x
Cc1ccc(CNC(=O)NC2CCCCC2)cc1 | 18* | -12 | -89* | -6
COc1cc(/C=C(\C#N)c2nc3ccc(C)cc3[nH]2)c([N+](=O)[O-])cc1OC | 1 | 20 | 27 | 23
CCN(CC)CCNC(=O)c1nn(-c2ccc(C)cc2)c(=O)c2c1c1ccccc1n2C | -4 | 60* | 20 | -6
Cn1c(SCC(=O)c2ccccc2)nnc1-c1ccco1 | 13* | -9 | 28 | 2
Nc1cccc(Nc2ccccc2)c1 | 0 | 12 | 25 | x
O=C(Nc1cccc([N+](=O)[O-])c1)C12CC3CC(C1)CC(n1cnc([N+](=O)[O-])n1)(C3)C2 | 0 | 64* | 12 | 7
COc1cc(Nc2ccc(C)cc2)c([N+](=O)[O-])nc1[N+](=O)[O-] | 0 | 60* | 33 | 4
COc1ccc(S(=O)(=O)Nc2ccc3c(c2)C(=O)N([C@H](C)CO)C[C@H](C)[C@H](CN(C)Cc2ccccc2)O3)cc1 | x | x | x | -8
CCOC(=O)C(C)Sc1ncnc2c1c(-c1ccccc1)cn2-c1ccc(OC)cc1 (centres undefined) | 0 | 53 | 16 | -26
SMILES | HIF act | T cruzi repl | AI-2 QS mod | ARNT-TACC3 inh
S=c1sc2c(Cl)ncnc2n1-c1ccccc1 | -8 | 59* | 7 | 69*
O=C1OCCN1/N=C/c1ccc([N+](=O)[O-])o1 | 0 | 50 | u | -3
O=C(CCC(=O)c1ccc(Br)cc1)Nc1ccc(F)cc1 | -1 | -12 | -9 | 1
c1cncc(-c2nc(NCCCN3CCOCC3)c3c4c(sc3n2)CCC4)c1 | 1 | 73* | 12 | 1
COc1ccc2c(c1)c(CC(=O)Nc1cc(C)ccc1C)c(C)n2C(=O)c1ccc(Cl)cc1 | 0 | 60* | 3 | -6
CN1CCN(C(=O)CCCN2C(=O)/C(=C/c3cccc(Br)c3)SC2=S)CC1 | -12 | 66* | 8 | 13
C/C(Cn1nnc([N+](=O)[O-])n1)=N\NC(=O)c1cccc(Cl)c1 | x | 57* | 25 | 2
Brc1ccc2c(c1)OCCOCCOc1cc(Br)ccc1OCCOCCOCCO2 | x | 65* | -2 | -2

From PubChem BioAssay
